# Assay outcomes: PubChem BioAssay, several laboratories
# This is a sample that favours compounds with a hit; in the whole collection about 2% have one here.
# TRAIL sens C8 = caspase-8 TRAIL sensitization | NB7+C8 cells + TRAIL, ATPlite viability luminescence | hit rate 1% among 360,000 | AID 624354 | inhibition (viability loss, TRAIL sensitization), % at 10 µM;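 active means compounds causing at least 50% loss of cell viability in the single-dose screen, relative to plate controls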
# HSP90 inh = HSP90 refolding inhibition in rabbit reticulocyte lysate; luciferase refolding luminescence, 3 h; inhibition, % at 5.6 µM; hit rate 0.91% among 290,000; AID 1789;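 active means inhibition above the screen-wide mean plus 3 SD, computed separately per campaign, cut at about 16% in these data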;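 further: 0% = DMSO wells and 100% = 60 µM geldanamycin wells; inhibitors lower the luminescence because luciferase stays unfolded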
# FLuc inhib CS = counter-screen for luciferase assay inhibitors: firefly luciferase inhibition; P08659; ATPLite firefly luciferase biochemical luminescence, 10 min; hit rate 1.5% among 200,000; inhibition, % at 10 µM;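 active means inhibition above about 50% when tested at 10 µM, limit read from the data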
# Target sequence (P08659 whole entry, looked up): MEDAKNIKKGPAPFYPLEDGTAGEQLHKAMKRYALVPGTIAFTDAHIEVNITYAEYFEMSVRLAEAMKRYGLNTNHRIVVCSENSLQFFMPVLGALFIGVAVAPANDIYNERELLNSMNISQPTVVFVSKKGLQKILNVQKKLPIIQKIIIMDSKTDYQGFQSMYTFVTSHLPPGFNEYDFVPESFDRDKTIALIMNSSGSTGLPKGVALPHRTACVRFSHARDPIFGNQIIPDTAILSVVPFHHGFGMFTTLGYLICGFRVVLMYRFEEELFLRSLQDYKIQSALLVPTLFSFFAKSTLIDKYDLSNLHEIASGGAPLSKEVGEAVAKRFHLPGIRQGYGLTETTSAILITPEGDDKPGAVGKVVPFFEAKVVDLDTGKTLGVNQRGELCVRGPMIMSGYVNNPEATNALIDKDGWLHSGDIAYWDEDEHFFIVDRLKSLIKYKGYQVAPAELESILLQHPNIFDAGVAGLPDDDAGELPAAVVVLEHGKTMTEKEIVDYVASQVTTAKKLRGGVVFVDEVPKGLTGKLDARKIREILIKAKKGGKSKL
# FLuc stim CS = affects firefly luciferase, flagging false hits in luciferase stimulation screens. P08659. ATPlite luciferase biochemical, luminescence, 10 min; 0 = ATP-free wells, 1 = DMSO control. activation factor at 10 µM. 200,000 tested, under 10 active;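 active means luciferase activation factor, scaled between plate controls, of at least 2 with compound at 10 µM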
#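 Material: Luciferase/luciferin reagent mix; Doses: test compounds dosed from 2 mM stocks in 100% DMSO; Schedule: 10 min incubation after luciferase reagent addition, room temperature; Measured by: luminescence from luciferase reaction; Read-out: luminescence gain marking luciferase activators.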
# PPC-1+TRAIL kill = kills PPC-1 cancer cells in the presence of TRAIL. hit rate 0.41% among 220,000. AID 1443. PPC-1 cells + TRAIL, ATPLite viability luminescence. cell killing (% activity), % at 4 µM or 5 µM;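 active means cell killing above 50% in the first pass at 4 µM, then a duplicate retest at 5 µM averaging 50% or more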;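 further: plate controls were cells with TRAIL plus DMSO for no effect and medium-only wells lacking cells for full effect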
# * marks the source's active call; other numbers are inactive results; · = not tested or not shown; ! = not active in a repeat.
SMILES,TRAIL sens C8,HSP90 inh,FLuc inhib CS,FLuc stim CS,PPC-1+TRAIL kill
CCc1nc2c(OCc3ccc(Cl)cc3)cccn2c1N(C)C(=O)c1ccc2c(c1)OCO2,-4,·,·,·,·
NNc1nc2sc3c(c2c(=O)n1Cc1ccccc1)CCC3,-2,4,·,·,-6
O=C(O)CCC(=O)Nc1ccc(N=Nc2ccccc2)cc1,-2,-2,18,0.8,25
O=C(CC(Nc1ccc(Cl)cc1)C(=O)O)c1ccccc1 (centres undefined),62*,-3,69*,0.3,44
CC(=O)N1CCN(c2ncnc3ccccc23)CC1,-9,-4,·,·,·
Clc1ccccc1-c1nc(-c2cccnc2)no1,34,0,74*,0.3,24
O=C(N/N=C/C(Cl)=C\c1ccccc1)c1cccs1,26,-3,·,·,5
COc1ccc2oc(=N)c(C(=O)Nc3ccccc3)cc2c1,21,-2,64*,0.4,17
NC1=C(Cl)C(=O)c2ccc(S(N)(=O)=O)cc2C1=O,92*,·,·,·,·
O=C(N/N=C/c1cc([N+](=O)[O-])ccc1O)c1ccc(COc2ccc3c(c2)CCC3)o1,52*,0,·,·,·
CC(C)(C)c1ccc(C(=O)c2c[nH]c(C(=O)NCCc3ccccn3)c2)cc1,-2,16*,1,1,20
Cc1c(C(=O)Nc2cccnc2)oc2ccc(Br)cc12,50*,-3,·,·,·
CC1CCc2c(sc(NC(=O)c3ccccc3C(=O)O)c2C#N)C1 (centres undefined),-2,1,77*,0.2,18
C/C(=N\Nc1nc(C)cc(-c2ccccc2)n1)c1cccc(N)c1,51*,-3,·,·,·
COc1ccc(-n2nc(C(=O)NCC(=O)N3CCN(C)CC3)c3ccccc3c2=O)cc1OC,5,-4,-2,1,4
Cc1cc2ncc(-c3ccccc3)nc2cc1C,27,15,·,·,·
N[C@@H](CO)c1nnc([C@H](Cc2ccc(O)cc2)NC(=O)C2CCNCC2)o1,-4,11,-6,1.1,-13
CC1(C)N=C(N)N=C(N)N1c1ccc(OCC(=O)N2CCOCC2)cc1,75*,·,·,·,·
COc1cccc(/C=N/Nc2ccc([N+](=O)[O-])cn2)c1O,60*,11,·,·,·
O=C(NC(=S)Nc1ccc(N2CCCCC2)cc1)c1ccco1,24,6,63*,0.4,26
COc1ccc(/C=N/Nc2nccnc2Cl)c(OC)c1,3,2,52*,0.5,16
N/C(CCS(=O)(=O)c1ccc(Cl)cc1)=N\OC(=O)c1ccccc1C(F)(F)F,55*,-1,·,·,31
Clc1nccnc1N/N=C/c1ccc(Br)cc1,-1,1,·,·,·
Cc1ccnc(NC(=O)c2cc3ccccc3oc2=O)c1,11,0,54*,0.5,28
C/C(Cn1nnc([N+](=O)[O-])n1)=N\NC(=O)c1ccc(O)cc1,57*,2,·,·,14
SMILES,TRAIL sens C8,HSP90 inh,FLuc inhib CS,FLuc stim CS,PPC-1+TRAIL kill
C#Cc1ccc([C@@H]2C=C(C(=O)O)O[C@H](OCc3ccc(CO)cc3)C2)cc1,10,16*,-3,1,-3
Cc1cccc(NC(=O)COc2ccc3c(c2)CCC3)n1,6,·,·,·,·
C(=C\c1ccco1)/c1nc2ccccc2[nH]1,51*,2,83*,0.2,16
CC[C@@]12C(=O)N(c3ccc(OC)cc3)C(=O)N1[C@H](c1cccc(C)c1)[C@@H]1C(=O)N(Cc3ccccc3)C(=O)[C@@H]12,-3,2,·,·,·
COCCNC(=O)c1cc(-c2ccc3c(c2)OCO3)on1,40,5,56*,0.4,17
Cc1ccc(-c2csc(NC(=O)/C=C/c3ccco3)c2C(=O)O)cc1,33,-1,64*,0.4,31
CC(=O)Nc1ccc(N/C=C/C(=O)c2ccccc2)cc1,10,0,·,·,·
O=C(COc1ccc(S(=O)(=O)N2CCCCC2)cc1Cl)N1CCOCC1,9,-4,·,·,·
CCOc1ccc(C(=O)Nc2ccc(C(F)(F)F)n(C)c2=O)cc1,1,3,-3,1,18
COc1ccc(-c2noc(COc3ccc4c(c3)OCO4)n2)cc1,9,-1,-1,1,22
NC(=O)c1ccsc1NC(=O)COC(=O)Cc1ccccc1Cl,6,·,·,·,·
c1ccc(-c2noc(-c3ccc4c(c3)OCO4)n2)cc1,43,-1,69*,0.3,44
OC[C@@H]1CN(Cc2cccs2)C[C@H](n2cnc3c(NC4CCC4)ncnc32)O1,7,·,·,·,·
